From ChEMBL document CHEMBL4043093, “2-Oxo-3, 4-dihydropyrimido[4, 5-d]pyrimidinyl derivatives as new irreversible pan fibroblast growth factor receptor (FGFR) inhibitors” (Eur J Med Chem, 2017)

Assays:
[1] = molecular target: Aurora kinase C (Homo sapiens) (UniProt Q9UQB9); assay: Inhibition of wild-type human full length AURKC (M1 to S275 residues) expressed in Escherichia coli BL21 assessed as residual activity at 1000 nM after 30 mins by Kinomescan method relative to control
Method in brief: (§1)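 Single-point screen at a fixed 1 µM, run within a 456-kinase DiscoveRx KINOMEscan panel. Each kinase's read-out is Percent Control, i.e. signal relative to a control without compound. Hits were scored by a Percent Control < 35 cut-off, and an S(35) selectivity score was calculated across the non-mutant kinases.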

[2] = molecular target: 1-phosphatidylinositol 3-phosphate 5-kinase (Homo sapiens) (UniProt Q9Y2I7); assay: Inhibition of wild-type human partial length PIKFYVE (F1512 to C2098 residues) expressed in HEK293 cells assessed as residual activity at 1000 nM after 30 mins by Kinomescan method relative to control; format: cell-based
[3] = molecular target: Ribosomal protein S6 kinase alpha-6 (Homo sapiens) (UniProt Q9UK32); assay: Inhibition of wild-type human partial length N-terminal RSK4 kinase domain 1 (M1 to E397 residues) expressed in HEK293 cells assessed as residual activity at 1000 nM after 30 mins by Kinomescan method relative to control; format: cell-based
[4] = molecular target: Serine/threonine-protein kinase 32C (Homo sapiens) (UniProt Q86UX6); assay: Inhibition of wild-type human partial length YANK3 (M68 to G486 residues) expressed in Escherichia coli BL21 assessed as residual activity at 1000 nM after 30 mins by Kinomescan method relative to control
[5] = molecular target: Ephrin type-B receptor 6 (Homo sapiens) (UniProt O15197); assay: Inhibition of wild-type human partial length EPHB6 (Q634 to P948 residues) expressed in HEK293 cells assessed as residual activity at 1000 nM after 30 mins by Kinomescan method relative to control; format: cell-based
Ephrin type-B receptor 6 (Homo sapiens), sequence (O15197 whole entry, the tested form may be a part): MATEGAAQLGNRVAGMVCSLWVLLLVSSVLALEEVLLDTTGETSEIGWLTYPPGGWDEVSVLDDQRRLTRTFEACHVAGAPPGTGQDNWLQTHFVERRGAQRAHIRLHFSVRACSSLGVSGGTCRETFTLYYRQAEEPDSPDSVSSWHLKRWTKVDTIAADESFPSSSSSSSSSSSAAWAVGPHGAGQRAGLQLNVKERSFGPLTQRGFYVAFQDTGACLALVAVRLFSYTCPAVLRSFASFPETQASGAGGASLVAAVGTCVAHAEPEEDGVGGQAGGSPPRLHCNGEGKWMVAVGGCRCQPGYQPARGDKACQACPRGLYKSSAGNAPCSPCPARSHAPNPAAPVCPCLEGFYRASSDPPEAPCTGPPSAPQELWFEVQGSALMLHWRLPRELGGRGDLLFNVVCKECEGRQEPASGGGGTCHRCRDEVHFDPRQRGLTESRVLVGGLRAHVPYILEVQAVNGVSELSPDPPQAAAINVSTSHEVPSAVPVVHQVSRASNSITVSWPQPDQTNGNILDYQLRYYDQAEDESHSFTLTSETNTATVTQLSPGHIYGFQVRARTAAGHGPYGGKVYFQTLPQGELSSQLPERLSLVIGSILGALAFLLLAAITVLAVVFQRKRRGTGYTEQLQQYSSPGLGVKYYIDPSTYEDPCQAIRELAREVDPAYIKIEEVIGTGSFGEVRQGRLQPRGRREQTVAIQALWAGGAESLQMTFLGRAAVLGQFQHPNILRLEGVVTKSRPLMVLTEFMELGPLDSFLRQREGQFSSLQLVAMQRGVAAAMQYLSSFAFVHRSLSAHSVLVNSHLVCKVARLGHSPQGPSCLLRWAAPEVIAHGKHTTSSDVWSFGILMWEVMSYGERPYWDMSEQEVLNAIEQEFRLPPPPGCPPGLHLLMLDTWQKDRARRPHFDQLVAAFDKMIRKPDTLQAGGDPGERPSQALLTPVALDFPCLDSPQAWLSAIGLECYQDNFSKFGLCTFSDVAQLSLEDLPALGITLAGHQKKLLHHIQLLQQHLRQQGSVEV

[6] = molecular target: STE20/SPS1-related proline-alanine-rich protein kinase (Homo sapiens) (UniProt Q9UEW8); assay: Inhibition of wild-type human partial length STK39 (P43 to I357 residues) expressed in HEK293 cells assessed as residual activity at 1000 nM after 30 mins by Kinomescan method relative to control; format: cell-based
[7] = tested on: Hepatocyte growth factor receptor (Homo sapiens), P08581 [M1250T]; assay: Inhibition of human partial length MET M1250T mutant (D1010 to S1367 residues) expressed in Escherichia coli BL21 assessed as residual activity at 1000 nM after 30 mins by Kinomescan method relative to control
Method in brief: (§2)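 KINOMEscan binding panel of 456 kinases, with the test compound at a single concentration of 1 µM. Read-out is Percent Control.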

[8] = molecular target: Inhibitor of nuclear factor kappa-B kinase subunit epsilon (Homo sapiens) (UniProt Q14164); assay: Inhibition of wild-type human full length IKK-epsilon (M1 to V716 residues) expressed in HEK293 cells assessed as residual activity at 1000 nM after 30 mins by Kinomescan method relative to control; format: cell-based
Method in brief: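 Single-concentration screen at 1 µM across a 456-kinase KINOMEscan panel. The read-out is Percent Control for each kinase.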

[9] = molecular target: Vascular endothelial growth factor receptor 1 (Homo sapiens) (UniProt P17948); assay: Inhibition of wild-type human partial length FLT1 (R781 to F1239 residues) expressed in Escherichia coli BL21 assessed as residual activity at 1000 nM after 30 mins by Kinomescan method relative to control
[10] = molecular target: Mitogen-activated protein kinase 10 (Homo sapiens) (UniProt P53779); assay: Inhibition of wild-type human partial length JNK3 (V28 to Q422 residues) expressed in HEK293 cells assessed as residual activity at 1000 nM after 30 mins by Kinomescan method relative to control; format: cell-based
[11] = molecular target: cAMP-dependent protein kinase catalytic subunit beta (Homo sapiens) (UniProt P22694); assay: Inhibition of wild-type human full length PKAC-beta (M1 to F351 residues) expressed in Escherichia coli BL21 assessed as residual activity at 1000 nM after 30 mins by Kinomescan method relative to control
Method in brief: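 Single-concentration screen at 1 µM against a 456-kinase panel (KINOMEscan). Read-out is Percent Control for each kinase. Across the 403 non-mutant kinases, an S(35) selectivity score was derived as the fraction of kinases with Percent Control < 35.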

[12] = tested on: Tyrosine-protein kinase ABL1 (Homo sapiens), P00519 [M351T]; assay: Inhibition of human phosphorylated ABL1 M351T mutant (S229 to K512 residues) expressed in HEK293 cells assessed as residual activity at 1000 nM after 30 mins by Kinomescan method relative to control; format: cell-based; method in brief: as §1
[13] = molecular target: Aurora kinase A (Homo sapiens) (UniProt O14965); assay: Inhibition of wild-type human partial length AURKA (E122 to K401 residues) expressed in HEK293 cells assessed as residual activity at 1000 nM after 30 mins by Kinomescan method relative to control; format: cell-based
Aurora kinase A (Homo sapiens), sequence (O14965 whole entry, the tested form may be a part): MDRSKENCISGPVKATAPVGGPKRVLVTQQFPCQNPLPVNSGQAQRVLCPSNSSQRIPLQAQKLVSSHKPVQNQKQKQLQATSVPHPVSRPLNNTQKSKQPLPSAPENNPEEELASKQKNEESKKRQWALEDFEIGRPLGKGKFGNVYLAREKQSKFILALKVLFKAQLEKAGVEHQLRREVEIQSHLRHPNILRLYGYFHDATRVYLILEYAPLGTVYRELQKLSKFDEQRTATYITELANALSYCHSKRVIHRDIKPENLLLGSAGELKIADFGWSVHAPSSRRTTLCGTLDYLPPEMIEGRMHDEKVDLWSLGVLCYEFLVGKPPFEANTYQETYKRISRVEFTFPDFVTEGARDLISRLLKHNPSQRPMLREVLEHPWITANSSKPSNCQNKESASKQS

[14] = molecular target: Serine/threonine-protein kinase PRP4 homolog (Homo sapiens) (UniProt Q13523); assay: Inhibition of wild-type human partial length PRP4 (D657 to I1007 residues) expressed in Escherichia coli BL21 assessed as residual activity at 1000 nM after 30 mins by Kinomescan method relative to control
Serine/threonine-protein kinase PRP4 homolog (Homo sapiens), sequence (Q13523 whole entry, the tested form may be a part): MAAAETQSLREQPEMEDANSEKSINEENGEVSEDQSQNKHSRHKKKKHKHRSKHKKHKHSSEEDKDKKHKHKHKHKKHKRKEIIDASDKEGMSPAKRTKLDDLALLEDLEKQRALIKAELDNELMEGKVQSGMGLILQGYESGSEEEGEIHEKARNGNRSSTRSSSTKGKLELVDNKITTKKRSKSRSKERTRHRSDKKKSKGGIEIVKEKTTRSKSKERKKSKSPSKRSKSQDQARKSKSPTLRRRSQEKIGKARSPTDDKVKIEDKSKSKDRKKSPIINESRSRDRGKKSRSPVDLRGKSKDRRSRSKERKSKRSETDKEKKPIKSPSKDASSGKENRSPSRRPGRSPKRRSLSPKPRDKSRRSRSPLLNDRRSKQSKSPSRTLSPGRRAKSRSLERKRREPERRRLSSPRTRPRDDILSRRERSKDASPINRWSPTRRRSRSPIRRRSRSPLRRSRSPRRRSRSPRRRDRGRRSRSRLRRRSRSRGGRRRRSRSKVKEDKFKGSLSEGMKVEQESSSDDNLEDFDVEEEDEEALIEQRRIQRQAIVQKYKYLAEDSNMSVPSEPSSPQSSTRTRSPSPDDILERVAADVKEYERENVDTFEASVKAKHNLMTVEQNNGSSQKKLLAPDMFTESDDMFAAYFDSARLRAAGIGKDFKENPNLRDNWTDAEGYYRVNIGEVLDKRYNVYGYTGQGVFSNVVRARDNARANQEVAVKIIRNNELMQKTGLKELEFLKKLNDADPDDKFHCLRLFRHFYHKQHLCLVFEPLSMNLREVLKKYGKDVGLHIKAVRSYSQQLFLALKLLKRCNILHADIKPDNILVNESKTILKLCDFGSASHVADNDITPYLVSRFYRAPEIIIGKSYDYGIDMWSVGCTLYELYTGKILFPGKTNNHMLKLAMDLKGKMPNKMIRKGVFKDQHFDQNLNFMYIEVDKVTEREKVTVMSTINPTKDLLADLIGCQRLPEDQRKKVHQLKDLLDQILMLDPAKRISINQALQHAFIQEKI

[15] = tested on: Epidermal growth factor receptor (Homo sapiens), P00533 [T790M]; assay: Inhibition of human partial length EGFR T790M mutant (R669 to G1022 residues) expressed in HEK293 cells assessed as residual activity at 1000 nM after 30 mins by Kinomescan method relative to control; format: cell-based; method in brief: as §2
[16] = molecular target: Serine/threonine-protein kinase 24 (Homo sapiens) (UniProt Q9Y6E0); assay: Inhibition of wild-type human partial length MST3 (A30 to S311 residues) expressed in Escherichia coli BL21 assessed as residual activity at 1000 nM after 30 mins by Kinomescan method relative to control
[17] = tested on: Phosphatidylinositol 4,5-bisphosphate 3-kinase catalytic subunit alpha isoform (Homo sapiens), P42336 [C420R]; assay: Inhibition of human partial length PIK3CA C420R mutant (R108 to N1068 residues) expressed in HEK293 cells assessed as residual activity at 1000 nM after 30 mins by Kinomescan method relative to control; format: cell-based; method in brief: as §2
[18] = molecular target: Ribosomal protein S6 kinase alpha-5 (Homo sapiens) (UniProt O75582); assay: Inhibition of wild-type human partial length N-terminal RPS6KA5 kinase domain 1 expressed in Escherichia coli BL21 assessed as residual activity at 1000 nM after 30 mins by Kinomescan method relative to control
[19] = molecular target: NT-3 growth factor receptor (Homo sapiens) (UniProt Q16288); assay: Inhibition of wild-type human partial length TRKC (Q531 to G825 residues) expressed in HEK293 cells assessed as residual activity at 1000 nM after 30 mins by Kinomescan method relative to control; format: cell-based
NT-3 growth factor receptor (Homo sapiens), sequence (Q16288 32-839 limits assumed): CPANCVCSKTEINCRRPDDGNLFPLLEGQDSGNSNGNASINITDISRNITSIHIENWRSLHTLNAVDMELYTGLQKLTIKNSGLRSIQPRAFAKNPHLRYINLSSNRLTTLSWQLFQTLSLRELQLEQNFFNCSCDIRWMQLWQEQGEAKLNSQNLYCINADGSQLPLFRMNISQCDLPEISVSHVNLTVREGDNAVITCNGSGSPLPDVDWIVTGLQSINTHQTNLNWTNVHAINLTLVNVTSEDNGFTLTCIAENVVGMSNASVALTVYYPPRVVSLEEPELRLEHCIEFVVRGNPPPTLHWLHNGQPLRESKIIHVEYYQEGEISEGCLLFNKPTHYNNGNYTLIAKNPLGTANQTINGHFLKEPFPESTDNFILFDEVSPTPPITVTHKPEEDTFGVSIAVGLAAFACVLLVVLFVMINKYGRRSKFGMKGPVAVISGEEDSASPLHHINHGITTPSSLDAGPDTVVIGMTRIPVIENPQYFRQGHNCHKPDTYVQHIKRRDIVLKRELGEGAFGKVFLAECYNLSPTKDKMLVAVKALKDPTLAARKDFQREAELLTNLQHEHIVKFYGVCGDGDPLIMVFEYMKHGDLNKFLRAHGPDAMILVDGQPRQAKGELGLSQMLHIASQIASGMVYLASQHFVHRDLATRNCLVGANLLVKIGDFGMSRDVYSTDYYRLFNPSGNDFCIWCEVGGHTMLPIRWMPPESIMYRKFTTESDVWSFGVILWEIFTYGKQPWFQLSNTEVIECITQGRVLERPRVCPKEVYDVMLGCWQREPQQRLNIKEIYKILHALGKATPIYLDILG

[20] = molecular target: Homeodomain-interacting protein kinase 1 (Homo sapiens) (UniProt Q86Z02); assay: Inhibition of wild-type human partial length HIPK1 (M146 to I555 residues) expressed in HEK293 cells assessed as residual activity at 1000 nM after 30 mins by Kinomescan method relative to control; format: cell-based
Homeodomain-interacting protein kinase 1 (Homo sapiens), sequence (Q86Z02 whole entry, looked up, the tested form may be a part): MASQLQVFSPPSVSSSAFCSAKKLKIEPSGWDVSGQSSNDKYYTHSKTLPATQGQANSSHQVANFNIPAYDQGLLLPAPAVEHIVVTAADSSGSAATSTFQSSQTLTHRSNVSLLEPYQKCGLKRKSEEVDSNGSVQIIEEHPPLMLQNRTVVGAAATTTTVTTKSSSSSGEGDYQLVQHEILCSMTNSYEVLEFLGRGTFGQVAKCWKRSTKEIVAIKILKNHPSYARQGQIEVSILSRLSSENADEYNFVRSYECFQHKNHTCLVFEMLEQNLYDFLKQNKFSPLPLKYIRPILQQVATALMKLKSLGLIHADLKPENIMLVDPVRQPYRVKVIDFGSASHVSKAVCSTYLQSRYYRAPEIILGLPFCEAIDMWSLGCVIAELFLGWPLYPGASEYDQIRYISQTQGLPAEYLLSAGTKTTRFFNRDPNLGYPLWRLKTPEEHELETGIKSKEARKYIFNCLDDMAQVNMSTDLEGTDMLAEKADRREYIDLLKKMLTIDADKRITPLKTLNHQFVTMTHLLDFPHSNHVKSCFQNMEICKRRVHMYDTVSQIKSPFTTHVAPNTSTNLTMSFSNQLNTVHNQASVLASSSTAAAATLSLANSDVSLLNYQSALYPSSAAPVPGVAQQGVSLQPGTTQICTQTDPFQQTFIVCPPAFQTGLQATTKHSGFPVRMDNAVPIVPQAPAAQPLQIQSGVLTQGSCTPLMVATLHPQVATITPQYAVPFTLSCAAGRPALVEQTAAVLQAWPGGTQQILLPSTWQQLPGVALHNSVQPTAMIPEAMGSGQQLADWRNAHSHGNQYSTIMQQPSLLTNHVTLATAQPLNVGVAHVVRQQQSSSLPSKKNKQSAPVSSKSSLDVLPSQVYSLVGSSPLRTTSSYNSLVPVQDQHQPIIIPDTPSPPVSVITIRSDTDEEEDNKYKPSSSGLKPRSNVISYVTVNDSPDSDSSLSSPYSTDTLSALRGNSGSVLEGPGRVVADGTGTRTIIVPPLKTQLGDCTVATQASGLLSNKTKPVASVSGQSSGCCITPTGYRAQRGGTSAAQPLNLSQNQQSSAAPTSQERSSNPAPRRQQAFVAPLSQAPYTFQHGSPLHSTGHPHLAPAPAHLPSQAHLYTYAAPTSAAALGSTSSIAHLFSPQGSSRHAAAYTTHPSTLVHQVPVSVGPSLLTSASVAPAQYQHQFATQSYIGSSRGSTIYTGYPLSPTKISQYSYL

Aurora kinase C (Homo sapiens), sequence (Q9UQB9 whole entry, the tested form may be a part): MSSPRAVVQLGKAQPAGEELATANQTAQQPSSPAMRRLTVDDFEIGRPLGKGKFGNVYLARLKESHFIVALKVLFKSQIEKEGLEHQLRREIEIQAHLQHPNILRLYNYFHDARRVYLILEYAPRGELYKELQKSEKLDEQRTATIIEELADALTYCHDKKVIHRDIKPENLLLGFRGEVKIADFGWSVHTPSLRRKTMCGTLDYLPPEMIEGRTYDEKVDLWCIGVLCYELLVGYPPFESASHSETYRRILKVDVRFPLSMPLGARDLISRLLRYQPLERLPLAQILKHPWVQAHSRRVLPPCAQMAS

Q: `COc1cc(OC)c(Cl)c(N2Cc3cnc(Nc4ccc(F)cc4)nc3N(C3CCN(C(=O)/C=C/CN(C)C)CC3)C2=O)c1Cl` was tested. Which Activity [1] did it give?
A: Its Activity is 100%.

Q: What about the Activity [2] of the same compound?
A: The Activity was 95%.

Q: And the Activity [3]?
A: Its Activity is 100%.

Q: What about the Activity [4] of the same compound?
A: The Activity was 90%.

Q: What about the Activity [5] of the same compound?
A: The Activity was 67%.

Q: And the Activity [6]?
A: Its Activity is 100%.

Q: And the Activity [7]?
A: The Activity was 100%.

Q: And the Activity [8]?
A: Its Activity is 100%.

Q: What about the Activity [9] of the same compound?
A: Its Activity is 5.6%.

Q: And the Activity [10]?
A: The Activity was 100%.

Q: What about the Activity [11] of the same compound?
A: Its Activity is 95%.

Q: And the Activity [12]?
A: Its Activity is 47%.

Q: And the Activity [13]?
A: The Activity was 100%.

Q: And the Activity [14]?
A: The Activity was 92%.

Q: What about the Activity [15] of the same compound?
A: Its Activity is 94%.

Q: And the Activity [16]?
A: The Activity was 68%.

Q: And the Activity [17]?
A: The Activity was 100%.

Q: And the Activity [18]?
A: The Activity was 99%.

Q: And the Activity [19]?
A: Its Activity is 100%.

Q: And the Activity [20]?
A: Its Activity is 100%.
